In ChEMBL document CHEMBL1126196, “Improvements in the minimum binding sequence of C5a: examination of His-67” (J Med Chem, 1992):
Square brackets hold non-standard residues; d marks the D form. Peptide text beside a SMILES is read from it. * marks the point of attachment. His(τ-Me) = Cn1cnc(C[C@H](N)C(=O)O)c1; His(π-Me) = Cn1cncc1C[C@H](N)C(=O)O; Hydrocinnamoyl = O=C(CCc1ccccc1)*; hPhe = N[C@@H](CCc1ccccc1)C(=O)O; Cha = N[C@@H](CC1CCCCC1)C(=O)O; Phg = N[C@H](C(=O)O)c1ccccc1

Experiments:
Homo sapiens [1] = species on record: Homo sapiens; experiment: In vitro agonist efficacy against polymorphonuclear leukocyte (PMNL) chemokinesis; design: concentration or dose not given beside the values
Cavia porcellus [2] = experiment: In vivo agonist efficacy by its ability to cause evans blue dye leakage as a marker of increased vascular permeability when injected intradermally in guinea pig; assay type: functional; design: concentration or dose not given beside the values
In short: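 Guinea pig, intradermal injection of peptide at a single high concentration; Evans blue dye leakage read as vascular permeability increase, compared with the maximal response to a control rC5a injection included in each test group.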

Cavia porcellus [3] = experiment: In vivo potency by its ability to cause evans blue dye leakage as a marker of increased vascular permeability when injected intradermally in guinea pig; assay type: functional, organism-based
[4] = molecular target: T1, C5a anaphylatoxin chemotactic receptor 1 (Homo sapiens, UniProt P21730); experiment: Inhibitory activity against [125I]-rC5a binding to C5a anaphylatoxin chemotactic receptor in human polymorphonuclear leukocyte (PMNL) membranes
T1 sequence (P21730 whole entry): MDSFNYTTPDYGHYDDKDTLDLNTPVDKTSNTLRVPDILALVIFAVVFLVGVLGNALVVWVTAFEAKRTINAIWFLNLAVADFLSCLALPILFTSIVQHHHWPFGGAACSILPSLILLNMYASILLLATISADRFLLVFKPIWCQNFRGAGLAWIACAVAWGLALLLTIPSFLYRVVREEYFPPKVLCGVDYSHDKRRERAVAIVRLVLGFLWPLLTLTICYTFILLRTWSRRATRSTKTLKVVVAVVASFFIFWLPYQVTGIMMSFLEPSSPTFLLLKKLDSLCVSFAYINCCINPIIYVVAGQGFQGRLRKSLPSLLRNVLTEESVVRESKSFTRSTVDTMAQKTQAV
In short: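 Competition binding on human PMNL membrane fragments, peptides displacing ¹²⁵I-labelled recombinant C5a. Inhibition binding data converted to apparent dissociation constant (Ki) by the Cheng–Prusoff method.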

Homo sapiens [5] = species on record: Homo sapiens; experiment: In vitro potency against polymorphonuclear leukocyte (PMNL) chemokinesis; assay type: functional
In short: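 PMNL chemokinesis run over half-log concentration steps based on the binding Ki; EC50 obtained by least-squares regression as the concentration giving 50% of that peptide's own maximal response.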

Molecule | Activity (Homo sapiens [1]) [%] | Activity (Cavia porcellus [2]) [%] | EC50 (Cavia porcellus [3]) [µM] | Ki [4] [µM] | EC50 (Homo sapiens [5]) [nM]
H-LRANISFKDMQLGR-OH | 133 | 116 | < 300 | 0.81 | 1600
CSCC[C@H](NC(=O)[C@H](CC(=O)O)NC(=O)[C@H](CCCCN)NC(=O)[C@H](N)Cc1ccccc1)C(=O)N[C@@H](CCC(N)=O)C(=O)N[C@@H](CC(C)C)C(=O)NCC(=O)N[C@@H](CCCN=C(N)N)C(=O)O | 70 |  |  | 79 | 80000
CSCC[C@H](NC(=O)[C@H](CC(=O)O)NC(=O)[C@H](CCCCN)NC(=O)[C@@H](N)Cc1cccs1)C(=O)N[C@@H](CCC(N)=O)C(=O)N[C@@H](CC(C)C)C(=O)NCC(=O)N[C@@H](CCCN=C(N)N)C(=O)O [listing 1 of 2 here] | 142 |  |  |  | 
CSCC[C@H](NC(=O)[C@H](CC(=O)O)NC(=O)[C@H](CCCCN)NC(=O)[C@@H](N)CCc1ccccc1)C(=O)N[C@@H](CCC(N)=O)C(=O)N[C@@H](CC(C)C)C(=O)NCC(=O)N[C@@H](CCCNC(=N)N)C(=O)O (H-[hPhe]KDMQLGR-OH) |  |  |  | 36 | 
CSCC[C@H](NC(=O)[C@H](CC(=O)O)NC(=O)[C@H](CCCCN)NC(=O)CCc1ccccc1)C(=O)N[C@@H](CCC(N)=O)C(=O)N[C@@H](CC(C)C)C(=O)NCC(=O)N[C@@H](CCCNC(=N)N)C(=O)O (Hydrocinnamoyl-KDMQLGR-OH) |  |  |  | 4.4 | 
CSCC[C@H](NC(=O)[C@H](CC(=O)O)NC(=O)[C@H](CCCCN)NC(=O)[C@@H](N)CCc1ccccc1)C(=O)N[C@@H](CCC(N)=O)C(=O)N[C@@H](CC(C)C)C(=O)NCC(=O)N[C@@H](CCCN=C(N)N)C(=O)O (H-[hPhe]KDMQLGR-OH) | 162 |  |  |  | 15000
Ac-FKDMQLGR-OH [listing 1 of 2 here] |  |  |  | 0.2 | 440
CSCC[C@H](NC(=O)[C@H](CC(=O)O)NC(=O)[C@H](CCCCN)NC(=O)[C@@H](N)Cc1cccs1)C(=O)N[C@@H](CCC(N)=O)C(=O)N[C@@H](CC(C)C)C(=O)NCC(=O)N[C@@H](CCCNC(=N)N)C(=O)O |  |  |  | 2.1 | 
H-HKDMQLGR-OH | 129 |  |  |  | 110000
CSCC[C@H](NC(=O)[C@H](CC(=O)O)NC(=O)[C@H](CCCCN)NC(=O)[C@@H](N)Cc1cccs1)C(=O)N[C@@H](CCC(N)=O)C(=O)N[C@@H](CC(C)C)C(=O)NCC(=O)N[C@@H](CCCN=C(N)N)C(=O)O [listing 2 of 2 here] |  |  | < 1000 |  | 530
CSCC[C@H](NC(=O)[C@H](CC(=O)O)NC(=O)[C@H](CCCCN)NC(=O)[C@H](N)Cc1cccs1)C(=O)N[C@@H](CCC(N)=O)C(=O)N[C@@H](CC(C)C)C(=O)NCC(=O)N[C@@H](CCCN=C(N)N)C(=O)O |  | 85 |  |  | 
CSCC[C@H](NC(=O)[C@H](CC(=O)O)NC(=O)[C@H](CCCCN)NC(=O)[C@@H](N)CC1CCCCC1)C(=O)N[C@@H](CCC(N)=O)C(=O)N[C@@H](CC(C)C)C(=O)NCC(=O)N[C@@H](CCCN=C(N)N)C(=O)O (H-[Cha]KDMQLGR-OH) [listing 1 of 2 here] |  |  |  |  | 3000
CSCC[C@H](NC(=O)[C@H](CC(=O)O)NC(=O)[C@H](CCCCN)NC(=O)[C@@H](N)Cc1cn(C)cn1)C(=O)N[C@@H](CCC(N)=O)C(=O)N[C@@H](CC(C)C)C(=O)NCC(=O)N[C@@H](CCCNC(=N)N)C(=O)O (H-[His(τ-Me)]KDMQLGR-OH) [listing 1 of 2 here] | 90 |  |  |  | 
CSCC[C@H](NC(=O)[C@H](CC(=O)O)NC(=O)[C@H](CCCCN)NC(=O)[C@@H](N)CC1CCCCC1)C(=O)N[C@@H](CCC(N)=O)C(=O)N[C@@H](CC(C)C)C(=O)NCC(=O)N[C@@H](CCCN=C(N)N)C(=O)O (H-[Cha]KDMQLGR-OH) [listing 2 of 2 here] | 154 |  |  |  | 
CSCC[C@H](NC(=O)[C@H](CC(=O)O)NC(=O)[C@H](CCCCN)NC(=O)[C@@H](N)CC1CCCCC1)C(=O)N[C@@H](CCC(N)=O)C(=O)N[C@@H](CC(C)C)C(=O)NCC(=O)N[C@@H](CCCNC(=N)N)C(=O)O (H-[Cha]KDMQLGR-OH) |  |  |  | 13 | 
CSCC[C@H](NC(=O)[C@H](CC(=O)O)NC(=O)[C@H](CCCCN)NC(=O)[C@@H](N)Cc1cncn1C)C(=O)N[C@@H](CCC(N)=O)C(=O)N[C@@H](CC(C)C)C(=O)NCC(=O)N[C@@H](CCCN=C(N)N)C(=O)O (H-[His(π-Me)]KDMQLGR-OH) | 88 |  |  | 180 | 110000
CSCC[C@H](NC(=O)[C@H](CC(=O)O)NC(=O)[C@H](CCCCN)NC(=O)[C@@H](N)Cc1ccccc1)C(=O)N[C@@H](CCC(N)=O)C(=O)N[C@@H](CC(C)C)C(=O)NCC(=O)N[C@@H](CCCN=C(N)N)C(=O)O | 132 | 60 | < 1000 | 0.26 | 460
CSCC[C@H](NC(=O)[C@H](CC(=O)O)NC(=O)[C@H](CCCCN)NC(=O)[C@@H](N)Cc1cn(C)cn1)C(=O)N[C@@H](CCC(N)=O)C(=O)N[C@@H](CC(C)C)C(=O)NCC(=O)N[C@@H](CCCNC(=N)N)C(=O)O (H-[His(τ-Me)]KDMQLGR-OH) [listing 2 of 2 here] |  |  |  | 58 | 17000
CSCC[C@H](NC(=O)[C@H](CC(=O)O)NC(=O)[C@H](CCCCN)NC(=O)CCc1ccccc1)C(=O)N[C@@H](CCC(N)=O)C(=O)N[C@@H](CC(C)C)C(=O)NCC(=O)N[C@@H](CCCN=C(N)N)C(=O)O (Hydrocinnamoyl-KDMQLGR-OH) | 84 |  |  |  | 800
H-ISFKDMQLGR-OH | 76 | 54 | < 100 |  | 720
CSCC[C@H](NC(=O)[C@H](CC(=O)O)NC(=O)[C@H](CCCCN)NC(=O)[C@@H](N)c1ccccc1)C(=O)N[C@@H](CCC(N)=O)C(=O)N[C@@H](CC(C)C)C(=O)NCC(=O)N[C@@H](CCCN=C(N)N)C(=O)O (H-[Phg]KDMQLGR-OH) [listing 1 of 2 here] |  |  |  | 31 | 10000
CSCC[C@H](NC(=O)[C@H](CC(=O)O)NC(=O)[C@H](CCCCN)NC(=O)[C@@H](N)c1ccccc1)C(=O)N[C@@H](CCC(N)=O)C(=O)N[C@@H](CC(C)C)C(=O)NCC(=O)N[C@@H](CCCN=C(N)N)C(=O)O (H-[Phg]KDMQLGR-OH) [listing 2 of 2 here] | 72 |  |  |  | 
Ac-FKDMQLGR-OH [listing 2 of 2 here] | 76 |  |  |  | 
H-ANISFKDMQLGR-OH | 85 | 69 | < 100 |  | 250
